The subject of series [1] is DU-145. Kind of series: Cytotoxicity against human DU145 cells after 48 hrs by […]. The series is classed as functional, cell-based. The note with it: for IC50: DU-145, 48 h. The procedure, abridged: (§1)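 Cells from ATCC, grown in RPMI 1640 with 10% heat-inactivated FBS and 1% penicillin/streptomycin. Seeded at 5000 cells/well and incubated overnight, then exposed to graded compound concentrations or DMSO vehicle for 48 h. Viability was read by MTS reagent absorbance at 490 nm and normalized to vehicle. Each experiment was run in triplicate or quadruplicate; values are means ± SD.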

Series [2] has as its system A2058. As to the kind of experiment: Cytotoxicity against human A2058 cells after 48 hrs by […]. The series is classed as functional, cell-based. The note with it: for IC50: A2058, 48 h. The procedure, abridged:
as §1

The subject of series [3] is NHDF. As to the kind of experiment: Cytotoxicity against human NHDF cells after 48 hrs by […]. The series is classed as cell-based. The note with it: for IC50: Homo sapiens, NHDF; for inhibition (INH): human, nhdf. The procedure, abridged: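 Normal human dermal fibroblasts were grown in DMEM with 10% FBS. Seeded at 5000 cells/well and incubated overnight, then exposed to compounds or DMSO vehicle for 48 h. Viability was read by MTS absorbance at 490 nm and normalized to vehicle. Each experiment was run in triplicate or quadruplicate.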

Where only a bound is given, the exact number is not on record here.

As a reminder, the IC50 is the point on the concentration scale where inhibition reaches its midpoint.

As for `CNC(=O)c1cc(Oc2ccc(NC(=O)Nc3ccc(Cl)c(C(F)(F)F)c3)cc2)ccn1` [SORAFENIB], the IC50 in series [1] came out at 5.1 µM; in series [2] it was 3.8 µM.

With `COc1c(CC=C(C)C)c(O)c(C(CC(C)C)c2c(O)c(C(C)=O)c(O)c3c2OC(C(C)(C)O)C3)c(O)c1C(C)=O` (stereo not given) [ACROFOLIONE A], the inhibition result in series [1] and in series [2] was “Dose-dependent effect” in each case. The concentration for half-maximal inhibition (IC50) in series [1] was above 5 µM; in series [2], 4.2 µM; in series [3], above 5 µM. Further, the “inhibition (INH)” value in series [3] is reported as “Dose-dependent effect”.

With `COc1c(CC=C(C)C)c(O)c([C@H](CC(C)C)c2c(O)c(CC=C(C)C)c(O)c(C(C)=O)c2O)c(O)c1C(C)=O` [ACROVESTONE], in series [1], the inhibition result was “Dose-dependent effect” and the IC50 came out at 0.93 µM. In series [2], the inhibition result is “Dose-dependent effect” and the IC50 amounted to 0.38 µM. In series [3], the IC50 was above 5 µM and the “inhibition (INH)” value is recorded as “Dose-dependent effect”.

For the compound `C=C(C)C(O)Cc1c(O)c(C(C)=O)c(O)c(C(CC(C)C)c2c(O)c(CC=C(C)C)c(OC)c(C(C)=O)c2O)c1O` (stereo not given) [ACROVESTENOL], the inhibition result in series [1] and in series [2] was “Dose-dependent effect” each time. For the same compound, the IC50 in series [1] is 2.7 µM; in series [2], 2.8 µM; in series [3], above 5 µM. In addition, the “inhibition (INH)” value in series [3] is listed as “Dose-dependent effect”.

The record behind these values is ChEMBL document CHEMBL2086260, “Cytotoxic prenylated acetophenone dimers from Acronychia pedunculata” (J Nat Prod, 2012).
